Laboratory results taken from paper PMC8081235 (Biochemistry, 2020).
Where a chain is given by its changes, count along the chain named. Like-named read-outs stand apart in the source and are kept apart here.

Experiments:
[1] = biological target: T1, PLC-γ1 (D1165H) (Rattus norvegicus, UniProt P10686, D1165H); assay: IC50 measurement with XY-69 in liposomes; format: biochemical; settings: for inhibition of PLC-γ1: statement in conclusions, relative to ATP
T1 sequence (P10686 1-1290 D1165H): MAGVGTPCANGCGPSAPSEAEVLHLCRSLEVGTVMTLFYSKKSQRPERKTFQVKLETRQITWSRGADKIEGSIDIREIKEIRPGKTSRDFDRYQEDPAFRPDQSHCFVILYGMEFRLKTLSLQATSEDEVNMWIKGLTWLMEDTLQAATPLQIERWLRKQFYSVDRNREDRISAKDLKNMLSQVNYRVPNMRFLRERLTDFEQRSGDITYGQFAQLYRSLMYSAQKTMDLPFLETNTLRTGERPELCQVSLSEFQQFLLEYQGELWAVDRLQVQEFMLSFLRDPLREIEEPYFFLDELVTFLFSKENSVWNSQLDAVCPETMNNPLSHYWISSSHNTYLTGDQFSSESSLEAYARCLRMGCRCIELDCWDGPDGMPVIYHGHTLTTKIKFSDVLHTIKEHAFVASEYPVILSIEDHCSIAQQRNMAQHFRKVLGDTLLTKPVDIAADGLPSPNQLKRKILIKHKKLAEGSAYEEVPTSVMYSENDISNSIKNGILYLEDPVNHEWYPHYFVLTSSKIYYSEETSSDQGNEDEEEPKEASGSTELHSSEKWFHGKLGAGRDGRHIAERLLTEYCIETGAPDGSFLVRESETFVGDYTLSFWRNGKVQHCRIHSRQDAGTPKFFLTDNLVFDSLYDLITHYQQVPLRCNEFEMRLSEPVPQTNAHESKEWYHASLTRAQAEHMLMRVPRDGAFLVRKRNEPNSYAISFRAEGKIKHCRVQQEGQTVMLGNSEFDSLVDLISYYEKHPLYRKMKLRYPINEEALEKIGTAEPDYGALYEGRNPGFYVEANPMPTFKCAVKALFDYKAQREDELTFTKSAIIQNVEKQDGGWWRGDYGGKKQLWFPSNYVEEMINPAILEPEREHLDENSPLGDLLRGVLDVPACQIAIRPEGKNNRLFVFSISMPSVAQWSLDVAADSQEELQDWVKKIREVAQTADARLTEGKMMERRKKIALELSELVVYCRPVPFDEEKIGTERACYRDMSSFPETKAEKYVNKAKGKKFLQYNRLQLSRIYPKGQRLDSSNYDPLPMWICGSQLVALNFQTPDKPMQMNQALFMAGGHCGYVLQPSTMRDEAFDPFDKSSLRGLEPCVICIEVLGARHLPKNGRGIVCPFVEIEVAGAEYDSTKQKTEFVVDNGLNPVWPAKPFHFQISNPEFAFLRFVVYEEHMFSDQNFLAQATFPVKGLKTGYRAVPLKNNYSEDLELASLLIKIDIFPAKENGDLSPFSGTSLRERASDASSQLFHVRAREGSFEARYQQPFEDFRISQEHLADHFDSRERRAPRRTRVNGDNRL

[2] = biological target: T1, PLC-γ1 (D1165H); assay: Pilot high-throughput screen of LOPAC1280 with XY-69 in liposomes; format: biochemical
Outline: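 Screening was run in duplicate in 384-well format with test compounds at 10 μM. Purified PLC-γ1 (D1165H), 1 nM final, was preincubated 15 min at room temperature, then liposomes were added (final PE 220 μM, PIP₂ 20 μM, XY-69 0.5 μM). After 1 h the reaction was quenched with EGTA, pH 10.3, and read 30 min later (ex 485/em 520 nm). Full-inhibition controls were EGTA 10 mM and aurintricarboxylic acid 50 μM.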

[3] = stated without experiment or reference; cited from earlier work
[4] = system: PLCs; settings: purified enzymes and intact cells; pan-inhibitors ref 24; cited from earlier work
[5] = biological target: T2, wild-type PLC-γ1 (Rattus norvegicus, UniProt P10686); assay: Isothermal titration calorimetry; format: binding; settings: ITC, 25 °C
T2 sequence (P10686 2-1290): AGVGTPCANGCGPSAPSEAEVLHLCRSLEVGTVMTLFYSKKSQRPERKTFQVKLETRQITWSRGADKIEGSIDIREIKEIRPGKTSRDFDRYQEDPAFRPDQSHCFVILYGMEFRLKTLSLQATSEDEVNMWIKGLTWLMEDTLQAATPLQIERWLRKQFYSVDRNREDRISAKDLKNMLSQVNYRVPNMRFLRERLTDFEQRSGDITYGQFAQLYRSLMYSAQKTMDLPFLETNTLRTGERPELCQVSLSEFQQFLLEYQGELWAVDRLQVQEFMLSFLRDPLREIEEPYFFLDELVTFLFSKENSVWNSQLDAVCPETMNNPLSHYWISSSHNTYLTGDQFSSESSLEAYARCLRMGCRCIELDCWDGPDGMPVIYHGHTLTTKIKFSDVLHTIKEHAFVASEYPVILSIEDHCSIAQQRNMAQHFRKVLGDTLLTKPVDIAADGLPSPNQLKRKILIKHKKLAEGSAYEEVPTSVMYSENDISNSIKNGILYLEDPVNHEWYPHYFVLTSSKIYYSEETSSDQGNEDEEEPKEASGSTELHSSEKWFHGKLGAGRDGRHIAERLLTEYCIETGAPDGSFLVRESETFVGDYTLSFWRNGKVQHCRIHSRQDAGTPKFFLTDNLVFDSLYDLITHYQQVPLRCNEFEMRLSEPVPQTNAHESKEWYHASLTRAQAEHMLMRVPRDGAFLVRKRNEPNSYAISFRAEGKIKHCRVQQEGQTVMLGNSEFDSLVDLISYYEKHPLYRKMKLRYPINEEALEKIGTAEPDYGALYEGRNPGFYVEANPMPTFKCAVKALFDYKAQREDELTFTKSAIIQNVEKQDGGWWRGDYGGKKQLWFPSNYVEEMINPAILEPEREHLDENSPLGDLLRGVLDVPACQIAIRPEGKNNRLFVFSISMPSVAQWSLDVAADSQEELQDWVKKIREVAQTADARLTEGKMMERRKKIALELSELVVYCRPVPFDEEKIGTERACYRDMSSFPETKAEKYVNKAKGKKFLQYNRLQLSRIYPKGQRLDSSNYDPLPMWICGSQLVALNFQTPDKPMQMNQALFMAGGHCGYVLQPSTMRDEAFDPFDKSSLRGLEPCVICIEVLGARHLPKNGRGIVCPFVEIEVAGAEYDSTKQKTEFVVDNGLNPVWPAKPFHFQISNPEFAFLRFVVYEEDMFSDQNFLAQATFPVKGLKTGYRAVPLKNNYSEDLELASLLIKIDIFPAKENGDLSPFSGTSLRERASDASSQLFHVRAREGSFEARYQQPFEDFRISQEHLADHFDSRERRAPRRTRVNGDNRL

[6] = biological target: T3, wild-type PLC-γ1 (Rattus norvegicus, UniProt P10686)
T3 sequence (P10686 1-1290): T1 sequence (P10686 1-1290 D1165H) with H1165D

[7] = system: PLC-β4; settings: high concentration (1 mM) ref 39; cited from earlier work
[8] = system: PLC-γ1; settings: purified PLC ref 7; cited from earlier work
[9] = system: PLC-β2; settings: purified PLC ref 7; cited from earlier work
[10] = system: PLC-δ1; settings: purified PLC ref 7; cited from earlier work
[11] = Solubility; format: physicochemical
[12] = XY-69 0.5 μM, PIP2 20 μM in liposomes

## Nc1ncnc2c1ncn2[C@@H]1O[C@H](COP(=O)(O)O)[C@@H](O)[C@H]1O [AMP]
[1]
  inhibition of PLC-γ1: less or no inhibition

## O=C(O)CN(CCOCCOCCN(CC(=O)O)CC(=O)O)CC(=O)O [EGTA]
[2]; 10 mM, chelates Ca2+ cofactor
  inhibition by control in pilot screen: Full inhibition

## O=C(O)C1=CC(=C(c2ccc(O)c(C(=O)O)c2)c2ccc(O)c(C(=O)O)c2)C=CC1=O [ATA, aurintricarboxylic acid]
[2]; 50 μM
  inhibition by control in pilot screen: Full inhibition
[3]
  cell permeability: not cell permeable
[4]
  direct inhibition of PLCs: direct inhibitors

## Nc1ncnc2c1ncn2[C@@H]1O[C@H](COP(=O)(O)OP(=O)(O)O)[C@@H](O)[C@H]1O [ADP]
[1]; [12]
  IC50: 4.3 µM
[1]
  inhibition of PLC-γ1: less or no inhibition

## Nc1ncnc2c1ncn2[C@@H]1O[C@H](COP(=O)(O)OP(=O)(O)OP(=O)(O)O)[C@@H](O)[C@H]1O [ATP, adenosine triphosphate]
[1]
  IC50: 0.19 µM
[5]
  Kd: 2.6 µM
[6]; 5 μM ATP present
  reduction of Vmax: 4.1 fold
[6]; 1.5 and 5 μM ATP present
  change of KM: essentially unchanged
[3]
  cell permeability: not cell permeable
[7]
  inhibition: inhibit

## Nc1nc2c(ncn2[C@@H]2O[C@H](COP(=O)(O)OP(=O)(O)OP(=O)(O)O)[C@@H](O)[C@H]2O)c(=O)[nH]1 [GTP]
[1]; [12]
  IC50: 12.7 µM

## COc1ccc2c(c1)CC[C@@H]1[C@@H]2CC[C@]2(C)[C@@H](NCCCCCCN3C(=O)C=CC3=O)CC[C@@H]12 [Hit U73122]
[2]; LOPAC1280 at 10 μM
  flagged as inhibitor in pilot screen: not flagged as an inhibitor
[8]
  inhibition of phospholipase activity: does not inhibit
[9]
  inhibition of phospholipase activity: does not inhibit
[10]
  inhibition of phospholipase activity: does not inhibit

## O=C1Nc2cc(Br)ccc2/C1=C1/Nc2ccccc2/C1=N\O [Hit-1, 6-bromoindirubin-3′-oxime]
[11]
  solubility in aqueous buffer: poor solubility
[3]
  cell permeability: cell permeable
